HSP90 refold inh: HSP90 refolding inhibition in rabbit reticulocyte lysate | AID 1789 | inhibition, % at 5.6 µM | luciferase refolding luminescence, 3 h | actives 0.91% (n = 290,000);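 active = inhibition above the screen-wide mean plus 3 SD, computed separately per campaign, cut at about 16% in these data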;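 also: 0% = DMSO wells and 100% = 60 µM geldanamycin wells; inhibitors lower the luminescence because luciferase stays unfolded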
STAT3 activator: increases IL-6 driven STAT3 reporter signal; U3A cells, IL-6 STAT3-luciferase reporter, luminescence; 100% = signal with IL-6 EC80 alone; activation (% of control), % at 5.6 µM; actives 0.91% (n = 190,000); AID 871;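 active = activation above the screen-wide mean of compound activation plus 3 SD, cut at about 130% in these data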;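 also: 0% = background luminescence of wells with medium and substrate only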
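Detection: reporter luminescence signal / Assay system: STAT1-lacking human U3A cells, STAT3 luciferase reporter / Incubation: compound pre-incubation 1 h before IL-6, then 6 h stimulation at 37 °C / Control set: IL-6-only high control / Read-out: % activation relative to IL-6 control / Probe or stimulus: Interleukin-6, 33 ng/mL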
PPC-1+TRAIL kill: kills PPC-1 cancer cells in the presence of TRAIL; cell killing (% activity), % at 4 µM or 5 µM; actives 0.41% (n = 220,000); PPC-1 cells + TRAIL, ATPLite viability luminescence;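 active = cell killing above 50% in the first pass at 4 µM, then a duplicate retest at 5 µM averaging 50% or more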;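 also: plate controls were cells with TRAIL plus DMSO for no effect and medium-only wells lacking cells for full effect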
TRAIL sens C8: sensitizes caspase-8 expressing cells to TRAIL. NB7+C8 cells + TRAIL, ATPlite viability luminescence. inhibition (viability loss, TRAIL sensitization), % at 10 µM. actives 1% (n = 360,000). AID 624354;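 active = compounds causing at least 50% loss of cell viability in the single-dose screen, relative to plate controls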
STAT3 blocker: inhibitors of IL-6 induced STAT3 signaling; U3A cells, IL-6 STAT3-luciferase reporter, luminescence; host cell line lacks STAT1; inhibition, % at 5.5 µM; actives 0.89% (n = 190,000); AID 862;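 active = inhibition above the mean inhibition across all screened compounds plus 3 SD, cut at about 44% in these data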;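 also: 0% = DMSO only wells and 100% = 100 µM nifuroxazide control wells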
STAT1 blocker: reduces IFN-gamma driven STAT1 reporter signal; actives 0.35% (n = 200,000); NIH 3T3 STAT1-luciferase reporter, luminescence; inhibition, % at 5.5 µM; AID 920;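 active = inhibition above a set limit, the mean inhibition across all tested compounds plus 3 SD, cut at about 34% in these data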;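 also: 0% = IFN-gamma with DMSO and 100% = IFN-gamma with 300 µM nifuroxazide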
HSP90 confirm: confirmation of HSP90 inhibitors; shares compounds with HSP90 refold inh; rabbit reticulocyte lysate, luciferase refolding luminescence, 3 h; inhibition, % at 5.9 µM; actives 64% (n = 2,300); AID 1846; in the data active = inhibition above about 18%;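 also: 0% = vehicle wells and 100% = reference inhibitor wells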
FLuc counter: blocks native firefly luciferase in HSP90 counter-screen | shares compounds with HSP90 refold inh | purified native firefly luciferase, luminescence | inhibition, % at 5.9 µM | actives 48% (n = 2,300) | AID 1847;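 active = inhibition above the mean inhibition of all tested sample wells plus 3 SD, cut at about 10% in these data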;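 also: 0% = DMSO with luciferase and 100% = wells lacking luciferase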
Target sequence (P08659 whole entry, looked up): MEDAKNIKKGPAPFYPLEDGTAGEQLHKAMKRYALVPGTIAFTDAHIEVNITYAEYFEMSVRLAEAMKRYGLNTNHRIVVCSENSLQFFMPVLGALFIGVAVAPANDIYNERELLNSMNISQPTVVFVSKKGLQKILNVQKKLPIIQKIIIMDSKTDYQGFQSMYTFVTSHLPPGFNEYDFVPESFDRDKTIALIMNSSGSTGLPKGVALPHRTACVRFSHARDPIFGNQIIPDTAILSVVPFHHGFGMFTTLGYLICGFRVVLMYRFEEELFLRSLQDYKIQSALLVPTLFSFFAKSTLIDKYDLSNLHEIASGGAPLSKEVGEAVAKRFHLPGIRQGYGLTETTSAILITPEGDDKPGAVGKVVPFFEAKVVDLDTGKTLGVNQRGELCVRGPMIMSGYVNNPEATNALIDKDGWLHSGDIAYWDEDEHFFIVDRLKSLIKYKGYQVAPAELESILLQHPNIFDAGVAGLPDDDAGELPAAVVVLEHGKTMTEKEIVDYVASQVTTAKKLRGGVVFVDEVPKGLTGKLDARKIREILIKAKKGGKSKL
An asterisk follows results filed as active; nt = no result given. A selection: hits, their analogues and other compounds. The true share with any hit is near 2.3%.

SMILES	HSP90 refold inh	STAT3 activator	PPC-1+TRAIL kill	TRAIL sens C8	STAT3 blocker	STAT1 blocker	HSP90 confirm	FLuc counter
O=C(Nc1nc2c(F)cc(F)cc2s1)C1CCN(C(=O)c2ccc(F)cc2)CC1	nt	nt	nt	16	nt	nt	nt	nt
O=C(CSc1nc2ccccc2c(=O)n1NC(=O)c1ccccc1)c1ccc(Cl)cc1	24*	104	12	3	-1	-27	-5	-25
COc1ccc(C/C(C)=N/NC(=S)Nc2ccccc2F)cc1	36*	91	29	16	16	-30	48*	35*
O=C(N/C=C/n1cnc2cc(C(F)(F)F)ccc21)c1ccccc1F	2	97	13	-4	12	-1	nt	nt
NC(=O)NC(=O)C(Nc1ccc(N2CCCCC2)cc1)c1ccccc1 (centres undefined)	23*	nt	nt	-6	nt	nt	10	6
Cc1nc(NC(=O)c2ccccc2)sc1-c1csc(Nc2ccc(Cl)cc2Cl)n1	45*	92	13	nt	11	-3	35*	-13
CC(C)(C)OC(=O)C[C@@H]1C/C=C\C[C@H](CC(=O)N(CCO)Cc2ccccc2)C(=O)N2CCC[C@@H]2COC1=O	nt	nt	nt	-13	nt	nt	nt	nt
Fc1ccccc1Nc1nc2ccccc2o1	24*	nt	nt	26	nt	nt	41*	28*
O=C(CSc1nnc(-c2cccnc2)o1)Nc1ccc(F)cc1	nt	nt	nt	-3	nt	nt	nt	nt
Cc1ccccc1C(=O)O/N=C(\N)c1ccccc1	24*	nt	nt	92*	nt	nt	49*	77*
CCOC(=O)C1CCN(c2ccc(-c3cccs3)nn2)CC1	27*	nt	nt	40	nt	nt	34*	38*
COc1ccc(Nc2nc(-c3sc(NC(C)=O)nc3C)cs2)cc1	0	79	11	nt	30	3	nt	nt
Cc1cccc(C)c1NC(=O)CN(C)C(=O)c1cccc(S(=O)(=O)N2CCN(C)CC2)c1	nt	nt	nt	-7	nt	nt	nt	nt
CN(C)/C=C1/Sc2ccccc2C1=O	21*	107	-11	-6	-5	-4	-2	-16
Cc1ccc(C(=O)Nc2ccc3c(c2)OCO3)cc1	66*	72	72*	74*	32	20	52*	38*
CC1(C(=O)N2CCN(Cc3ccccc3Cl)CC2)CC1(Cl)Cl (centres undefined)	19*	nt	nt	-23	nt	nt	-6	-16
COc1ccc(C(=O)Nc2ccc3ccccc3c2)cc1	34*	nt	nt	69*	nt	nt	63*	53*
N#CCC(=O)Nc1ccc(C(=O)OCC(=O)C23CC4CC(CC(C4)C2)C3)cc1	nt	nt	nt	5	nt	nt	nt	nt
COc1cc(C=O)ccc1OCCCOc1ccccc1C(=O)O	74*	89	9	-16	19	-52	76*	34*
O=C(Nc1nc2cc3c(cc2s1)OCCO3)c1cccs1	39*	nt	21	63*	nt	nt	62*	59*
Cc1ccc(N2CCN(c3ccc(NCc4nc5ccccc5n4C)cc3)CC2)cc1	1	114	0	10	-12	1	nt	nt
COc1ccccc1C(=O)NNC(=O)c1ccc2ccccc2c1	18*	nt	nt	22	nt	nt	-3	-14
COc1ccc2nc(N3C(=O)CC(Cc4ccc(C)cc4)C3=O)sc2c1 (centres undefined)	2	97	13	-8	1	1	nt	nt
CCCN1C(=O)/C(=C/c2ccc(C)s2)SC1=Nc1ccc(OC)cc1	0	112	-19	-7	-7	1	nt	nt
CCc1ccc(C2=NN(C(=O)OC)C(O)(C(F)(F)F)C2)cc1 (centres undefined)	40*	48	35	55*	69*	38*	64*	49*
Cc1cnc(CNC(=O)C2CCC(=O)N(Cc3ccc(Cl)cc3)C2)[nH]1 (centres undefined)	-1	nt	nt	9	nt	nt	nt	nt
CC1Cc2cc(/C(O)=C3/C(=O)C(=O)N(CCN4CCOCC4)C3c3cccc(O)c3)ccc2O1 (centres undefined)	18*	114	31	-3	-14	2	18*	8
COc1ccc(-n2c(C)cc(-c3csc(NC(=O)c4ccc(S(=O)(=O)N(C)C)cc4)n3)c2C)cc1	20*	100	-5	15	-3	-2	39*	-6
COC(=O)c1ccc(N/C=C/C(=O)c2ccccc2)cc1	21*	nt	nt	55*	nt	nt	52*	3
